Results: ChEMBL document CHEMBL1800004, “Discovery of 4-anilinofuro[2,3-b]quinoline derivatives as selective and orally active compounds against non-small-cell lung cancers” (J Med Chem, 2011)
Each block holds one molecule with its values, some of them ahead of it. Active and inactive are the calls of the source. No cut-off for these calls is given here.

Columns and labels:
[1] = Volume of distribution at steady state in fasted CD-1(Crl) mouse at 2 mg/kg, iv administered as single dose; type: ADME, organism-based; design: dose 2 mg/kg, route intravenous; details: in vivo, read-out: Vdss
Outline: (§1)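 Fasted male CD-1 (Crl) mice received a single intravenous dose of 2.0 mg/kg or a single oral dose of 20 mg/kg. Parameters came from mean plasma concentration–time profiles, run by a contract lab.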

Lung = assay: Drug uptake in lung of orthotropic lung cancer nude mouse model xenografted with human H1229 cells at 120 mg/kg, po administered for 2 weeks; type: ADME, organism-based; design: dose 120 mg/kg, route oral; details: in vivo, 336 h
[2] = Aqueous solubility of the compound by UV/ vis spectrophotometry; type: physicochemical
Outline: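 Excess solid was added to doubly distilled water, sonicated 5 min, then stirred overnight at 25 °C to reach equilibrium. After centrifugation, supernatant absorbance was read by UV/vis at 315–420 nm against per-compound standard curves.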

[3] = Cmax in fasted CD-1(Crl) mouse at 2 mg/kg, iv administered as single dose; type: ADME, organism-based; design: dose 2 mg/kg, route intravenous; details: in vivo
Outline: (§2)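 Fasted male CD-1 (Crl) mice each received a single intravenous dose of 2.0 mg/kg or a single oral dose of 20 mg/kg, and plasma concentration–time profiles were recorded. For the iv route, Cmax was extrapolated to plasma concentration at time 0. Half-life was derived from terminal time-point windows specified per compound.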

[4] = AUC (0 to infinity) in fasted CD-1(Crl) mouse at 2 mg/kg, iv administered as single dose; type: ADME, organism-based; design: time infinity, dose 2 mg/kg, route intravenous; details: plasma; outline: as §2
[5] = Mean residence time in fasted CD-1(Crl) mouse at 2 mg/kg, iv administered as single dose; type: ADME, organism-based; design: dose 2 mg/kg, route intravenous; details: in vivo; outline: as §1
[6] = Clearance in fasted CD-1(Crl) mouse at 2 mg/kg, iv administered as single dose; type: ADME, organism-based; design: dose 2 mg/kg, route intravenous; details: in vivo; outline: as §2
[7] = Apparent volume of distribution in fasted CD-1(Crl) mouse at 2 mg/kg, iv administered as single dose; type: ADME, organism-based; design: dose 2 mg/kg, route intravenous; details: in vivo, read-out: Vz; outline: as §2
[8] = Cmax in fasted CD-1(Crl) mouse at 20 mg/kg, po administered as single dose; type: ADME, organism-based; design: dose 20 mg/kg, route oral; details: in vivo; outline: as §2
[9] = AUC (0 to infinity) in fasted CD-1(Crl) mouse at 20 mg/kg, po administered as single dose; type: ADME, organism-based; design: dose 20 mg/kg, route oral, time infinity; details: plasma; outline: as §2
[10] = Tmax in fasted CD-1(Crl) mouse at 20 mg/kg, po administered as single dose; type: ADME, organism-based; design: dose 20 mg/kg, route oral; details: in vivo; outline: as §1
[11] = Mean residence time in fasted CD-1(Crl) mouse at 20 mg/kg, po administered as single dose; type: ADME, organism-based; design: dose 20 mg/kg, route oral; details: in vivo; outline: as §1
[12] = Oral bioavailability in fasted CD-1(Crl) mouse at 20 mg/kg administered as single dose; type: ADME, organism-based; details: in vivo; outline: as §1
[13] = Half life in fasted CD-1(Crl) mouse at 2 mg/kg, iv administered as single dose measured after 9 to 27 hrs post dose; type: ADME, organism-based; design: dose 2 mg/kg, route intravenous; details: in vivo; outline: as §2
[14] = Half life in fasted CD-1(Crl) mouse at 20 mg/kg, po administered as single dose measured after 2 to 24 hrs post dose; type: ADME, organism-based; design: dose 20 mg/kg, route oral; details: in vivo; outline: as §2
NCI-H460 [15] = assay: Antitumor activity against human NCI-H460 cells xenografted subcutaneously in BALB/c nude mouse assessed as survival rate at 60 to 120 mg/kg, po qd for 6 days relative to control; type: functional, organism-based
Outline: (§3)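 NCI-H460 cells were grown in RPMI1640 with 10% NBS and harvested by trypsin. 5 × 10⁶ cells in 40% Matrigel were injected subcutaneously into the flanks of 6–8-week-old Balb/c nude mice. Once tumors reached 5 mm³, dosing ran 6 days (ip 10 or 20; oral 60 or 120), vehicle DMSO/1.4% Tween 80/1% carboxymethylcellulose saline. Tumors were caliper-measured, weighed at sacrifice, and survival analyzed by Kaplan–Meier.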

NCI-H460 [16] = assay: Antitumor activity against human NCI-H460 cells xenografted subcutaneously in BALB/c nude mouse assessed as decreased tumor size at 60 to 120 mg/kg, po qd for 6 days relative to control; type: functional, organism-based; outline: as §3
NCI-H460 [17] = assay: Antitumor activity against human NCI-H460 cells xenografted subcutaneously in BALB/c nude mouse assessed as decreased tumor size at 10 to 20 mg/kg, ip for 6 days relative to control; type: functional, organism-based; outline: as §3
NCI-H460 [18] = assay: Antitumor activity against human NCI-H460 cells xenografted subcutaneously in BALB/c nude mouse assessed as increased tumor regression at 10 to 20 mg/kg, ip for 6 days relative to control; type: functional, organism-based; outline: as §3
NCI-H460 [19] = assay: Effect on cell cycle in human NCI-H460 cells assessed as rounded-up phenotype at 1 uM after 24 hrs; type: functional, cell-based
Outline: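 Morphology of H460 cells was inspected for rounding after 1 μM treatment for 24 h.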

NCI-H460 [20] = assay: Antitumor activity against human NCI-H460 cells xenografted subcutaneously in BALB/c nude mouse assessed as increased tumor regression at 60 to 120 mg/kg, po for 6 days relative to control; type: functional, organism-based; outline: as §3
NCI-H460 [21] = assay: Cell cycle arrest in human NCI-H460 cells assessed as cell accumulation in 4N ploidy after 24 hrs using propidium iodide staining based flow cytometric analysis; type: functional
NCI-H460 [22] = assay: Induction of apoptosis human NCI-H460 cells assessed as caspase 3 cleavage; type: functional, cell-based
NCI-H460 [23] = assay: Induction of apoptosis human NCI-H460 cells assessed as PARP cleavage; type: functional, cell-based
NCI-H460 [24] = assay: Increase in MPM2 phosphoprotein level in human NCI-H460 cells after 16 hrs by immunoblotting analysis; type: functional, cell-based
Outline: (§4)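 H460 lysates were immunoblotted for MPM2 and cyclin B after 16 h treatment across a concentration series.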

NCI-H460 [25] = assay: Increase in cyclin B level in human NCI-H460 cells after 16 hrs by immunoblotting analysis; type: functional, cell-based; outline: as §4
NCI-H460 [26] = assay: Antimitotic activity in human NCI-H460 cells assessed as mitotic catastrophe at 3 uM after 12 hrs using DAPI staining based immunofluorescence analysis; type: functional, cell-based
Outline: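 H460 cells were treated at 3 μM for 12 h and co-stained for α-tubulin (immunofluorescence) and DAPI. Images were taken at 1000×, and centrosome number was counted in 50 cells.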

Bos taurus [27] = species: Bos taurus; assay: Inhibition of bovine tubulin assessed as inhibition of microtubule formation preincubated at 1 uM by light-scattering assay relative to control
Outline: (§5)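 Light-scattering assay with 5 μg bovine tubulin preincubated with compound. Spontaneous microtubule formation was followed as turbidity increase at OD 340 nm and compared with the untreated control.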

Bos taurus [28] = species: Bos taurus; assay: Inhibition of bovine tubulin assessed as inhibition of microtubule formation preincubated at 3 uM by light-scattering assay; outline: as §5
[29] = molecular target: T1, DNA topoisomerase 1 (Homo sapiens) (UniProt P11387); assay: Inhibition of human topoisomerase 1 mediated relaxation of super coiled pBR322 plasmid DNA at 30 uM after 30 mins by agarose gel electrophoresis
T1 sequence (whole entry): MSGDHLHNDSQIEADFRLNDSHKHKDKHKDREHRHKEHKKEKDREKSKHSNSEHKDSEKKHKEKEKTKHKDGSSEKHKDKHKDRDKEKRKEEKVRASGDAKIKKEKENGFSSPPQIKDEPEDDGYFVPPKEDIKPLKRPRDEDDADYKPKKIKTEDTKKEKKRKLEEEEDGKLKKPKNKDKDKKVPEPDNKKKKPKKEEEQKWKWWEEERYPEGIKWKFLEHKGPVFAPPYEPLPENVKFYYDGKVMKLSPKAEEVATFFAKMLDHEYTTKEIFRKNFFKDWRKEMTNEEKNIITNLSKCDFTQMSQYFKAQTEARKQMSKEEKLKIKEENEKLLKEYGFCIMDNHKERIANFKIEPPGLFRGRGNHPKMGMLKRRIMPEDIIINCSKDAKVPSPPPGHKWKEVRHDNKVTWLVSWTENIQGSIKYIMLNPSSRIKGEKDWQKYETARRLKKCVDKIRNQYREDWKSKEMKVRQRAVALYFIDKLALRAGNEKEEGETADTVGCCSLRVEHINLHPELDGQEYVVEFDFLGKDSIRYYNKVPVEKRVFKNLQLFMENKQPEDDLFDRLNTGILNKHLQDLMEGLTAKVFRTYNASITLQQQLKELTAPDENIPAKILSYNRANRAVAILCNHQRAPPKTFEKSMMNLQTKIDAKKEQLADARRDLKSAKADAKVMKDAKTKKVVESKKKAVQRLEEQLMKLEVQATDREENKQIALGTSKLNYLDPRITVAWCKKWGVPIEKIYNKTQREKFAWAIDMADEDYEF

[30] = molecular target: DNA topoisomerase 2-alpha (Homo sapiens) (UniProt P11388); assay: Inhibition of human topoisomerase 2 mediated relaxation of super coiled pBR322 plasmid DNA at 30 uM after 30 mins by agarose gel electrophoresis
H1229 = assay: Anticancer activity against human H1229 cells xenografted in orthotropic lung cancer nude mouse model assessed as cancer growth inhibition at 120 mg/kg, po administered for 2 weeks monitored for 10 weeks; type: functional, organism-based; design: dose 120 mg/kg
Outline: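 Orthotopic lung model using H-1229 cells. Nude mice were irradiated (500 rads γ) and anesthetized with ketamine/xylazine (160/12 mg/kg, im), then tumor tissue was implanted by cannula. Oral dosing lasted 2 weeks. Mice were checked daily for morbidity, and animal and primary tumor weights were recorded over 10 weeks.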

NCI-H460 [31] = assay: Antitumor activity against human NCI-H460 cells xenografted subcutaneously in BALB/c nude mouse assessed as survival rate at 10 to 20 mg/kg, ip for 6 days relative to control; type: functional, organism-based; outline: as §3

Chain of DNA topoisomerase 2-alpha (Homo sapiens) (P11388 whole entry): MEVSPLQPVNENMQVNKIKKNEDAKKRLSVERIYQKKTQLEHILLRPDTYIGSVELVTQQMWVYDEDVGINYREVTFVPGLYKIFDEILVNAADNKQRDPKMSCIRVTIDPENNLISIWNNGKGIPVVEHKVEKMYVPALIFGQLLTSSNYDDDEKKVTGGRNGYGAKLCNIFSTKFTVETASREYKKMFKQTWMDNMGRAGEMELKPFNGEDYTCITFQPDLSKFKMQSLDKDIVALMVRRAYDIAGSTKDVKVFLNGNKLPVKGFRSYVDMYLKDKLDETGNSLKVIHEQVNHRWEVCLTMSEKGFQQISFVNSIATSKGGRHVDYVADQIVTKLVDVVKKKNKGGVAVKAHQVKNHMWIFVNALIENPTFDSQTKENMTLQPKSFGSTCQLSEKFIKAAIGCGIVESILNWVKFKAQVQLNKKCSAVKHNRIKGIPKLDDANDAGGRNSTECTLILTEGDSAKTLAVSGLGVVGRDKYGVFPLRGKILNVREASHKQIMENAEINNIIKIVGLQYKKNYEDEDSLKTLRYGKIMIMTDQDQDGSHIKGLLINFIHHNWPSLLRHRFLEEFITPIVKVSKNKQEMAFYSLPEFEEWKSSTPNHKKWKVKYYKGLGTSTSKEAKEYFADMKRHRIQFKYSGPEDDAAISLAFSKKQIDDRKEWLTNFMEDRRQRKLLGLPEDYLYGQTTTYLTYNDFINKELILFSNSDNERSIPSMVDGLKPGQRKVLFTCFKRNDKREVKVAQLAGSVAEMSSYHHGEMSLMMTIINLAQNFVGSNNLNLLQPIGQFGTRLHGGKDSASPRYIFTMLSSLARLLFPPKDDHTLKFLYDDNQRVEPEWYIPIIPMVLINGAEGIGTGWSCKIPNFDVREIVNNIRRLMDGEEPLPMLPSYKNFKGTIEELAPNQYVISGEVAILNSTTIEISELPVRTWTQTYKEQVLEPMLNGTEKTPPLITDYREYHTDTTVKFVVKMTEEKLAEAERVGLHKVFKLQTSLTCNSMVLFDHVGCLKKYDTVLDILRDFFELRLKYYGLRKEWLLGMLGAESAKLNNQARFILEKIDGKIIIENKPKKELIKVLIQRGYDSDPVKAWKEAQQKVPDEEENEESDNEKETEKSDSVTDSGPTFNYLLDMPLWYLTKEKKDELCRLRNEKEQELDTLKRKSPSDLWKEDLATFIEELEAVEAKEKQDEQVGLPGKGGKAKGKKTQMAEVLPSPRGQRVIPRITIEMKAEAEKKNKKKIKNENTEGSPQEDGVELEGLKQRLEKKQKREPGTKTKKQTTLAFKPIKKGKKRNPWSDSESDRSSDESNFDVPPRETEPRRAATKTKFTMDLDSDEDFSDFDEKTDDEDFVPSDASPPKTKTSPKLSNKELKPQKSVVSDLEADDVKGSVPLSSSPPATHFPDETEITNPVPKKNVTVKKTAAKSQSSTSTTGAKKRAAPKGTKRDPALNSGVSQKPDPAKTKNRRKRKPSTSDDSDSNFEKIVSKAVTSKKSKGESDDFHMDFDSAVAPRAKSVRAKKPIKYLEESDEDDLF

- Vd [1]: 13.5 L/kg
- Drug uptake (Lung): Active
- solubility [2]: 1050 µg/mL
- Cmax [3]: 1490 ng/mL
- AUC(0-inf) [4]: 363 ng·h/mL
- MRT [5]: 2.5 h
- clearance [6]: 91.9 mL/min/kg
- Vd [7]: 38.8 L/kg
- Cmax [8]: 1900 ng/mL
- AUC(0-inf) [9]: 2070 ng·h/mL
- Tmax [10]: 0.5 h
- MRT [11]: 3 h
- bioavailability [12]: 57.1%
- half-life [13]: 4.9 h
- half-life [14]: 3.4 h
Compound: C/C(=N\OCCN)c1ccc(Nc2c3ccccc3nc3occc23)cc1.Cl

- inhibition (Bos taurus [27]): 50%
- inhibition (Bos taurus [28]): Active
- inhibition [29]: inactive
- inhibition [30]: inactive
Compound: C/C(=N\OCCN)c1ccc(Nc2c3ccccc3nc3occc23)cc1
- Activity (NCI-H460 [15]): Active
- Activity (NCI-H460 [16]): Active
- Activity (NCI-H460 [17]): Active
- Activity (NCI-H460 [18]): Active
- Activity (NCI-H460 [19]): Active
- Activity (NCI-H460 [20]): Active
- Activity (NCI-H460 [21]): Dose-dependent effect
- Activity (NCI-H460 [22]): Dose-dependent effect
- Activity (NCI-H460 [23]): Dose-dependent effect
- Activity (NCI-H460 [24]): Dose-dependent effect
- Activity (NCI-H460 [25]): Dose-dependent effect
- Activity (NCI-H460 [26]): Active
- Activity (H1229): Active
- Activity (NCI-H460 [31]): Active
